According to ChEMBL document CHEMBL1134392, “Novel p-arylthio cinnamides as antagonists of leukocyte function-associated antigen-1/intracellular adhesion molecule-1 interaction. 2. Mechanism of inhibition and structure-based improvement of pharmaceutical properties” (J Med Chem, 2001):
Converted amounts (≈) assume the structure as drawn. Each block holds one compound with its values, some of them ahead of it.

Legend:
[1] = target: T1, Intercellular adhesion molecule (ICAM-1), Integrin alpha-L/beta-2 (Homo sapiens, UniProt P05107+P20701)
T1 sequence (P20701 whole entry): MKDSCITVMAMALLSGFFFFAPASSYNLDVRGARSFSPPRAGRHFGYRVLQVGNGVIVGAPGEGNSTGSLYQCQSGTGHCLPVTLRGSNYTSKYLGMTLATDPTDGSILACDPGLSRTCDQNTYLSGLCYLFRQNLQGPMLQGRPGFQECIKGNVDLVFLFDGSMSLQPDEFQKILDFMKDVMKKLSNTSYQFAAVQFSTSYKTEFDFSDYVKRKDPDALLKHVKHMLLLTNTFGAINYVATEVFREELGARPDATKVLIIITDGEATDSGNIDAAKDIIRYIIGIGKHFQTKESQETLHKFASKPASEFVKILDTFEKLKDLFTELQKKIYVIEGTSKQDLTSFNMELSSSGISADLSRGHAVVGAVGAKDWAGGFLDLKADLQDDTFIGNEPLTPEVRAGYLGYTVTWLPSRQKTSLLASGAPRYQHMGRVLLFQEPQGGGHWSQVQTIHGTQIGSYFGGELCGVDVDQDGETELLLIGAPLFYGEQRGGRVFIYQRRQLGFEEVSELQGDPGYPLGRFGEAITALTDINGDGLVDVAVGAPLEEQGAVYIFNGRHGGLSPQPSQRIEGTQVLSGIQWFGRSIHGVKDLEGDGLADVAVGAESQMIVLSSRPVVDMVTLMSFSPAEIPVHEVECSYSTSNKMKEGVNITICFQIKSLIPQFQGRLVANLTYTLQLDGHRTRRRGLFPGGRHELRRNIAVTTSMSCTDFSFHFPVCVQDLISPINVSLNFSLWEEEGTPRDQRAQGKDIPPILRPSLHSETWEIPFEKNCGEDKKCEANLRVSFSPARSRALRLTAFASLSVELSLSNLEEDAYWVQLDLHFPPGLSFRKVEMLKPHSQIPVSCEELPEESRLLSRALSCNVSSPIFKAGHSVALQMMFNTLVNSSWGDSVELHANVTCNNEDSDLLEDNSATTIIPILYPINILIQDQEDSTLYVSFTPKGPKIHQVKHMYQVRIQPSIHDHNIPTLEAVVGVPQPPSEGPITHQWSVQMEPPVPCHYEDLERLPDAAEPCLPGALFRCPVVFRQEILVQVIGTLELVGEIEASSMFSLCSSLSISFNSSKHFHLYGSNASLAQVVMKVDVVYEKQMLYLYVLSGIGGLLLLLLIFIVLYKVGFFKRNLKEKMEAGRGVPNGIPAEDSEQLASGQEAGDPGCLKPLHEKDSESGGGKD
T1 sequence (P05362 whole entry, further chain): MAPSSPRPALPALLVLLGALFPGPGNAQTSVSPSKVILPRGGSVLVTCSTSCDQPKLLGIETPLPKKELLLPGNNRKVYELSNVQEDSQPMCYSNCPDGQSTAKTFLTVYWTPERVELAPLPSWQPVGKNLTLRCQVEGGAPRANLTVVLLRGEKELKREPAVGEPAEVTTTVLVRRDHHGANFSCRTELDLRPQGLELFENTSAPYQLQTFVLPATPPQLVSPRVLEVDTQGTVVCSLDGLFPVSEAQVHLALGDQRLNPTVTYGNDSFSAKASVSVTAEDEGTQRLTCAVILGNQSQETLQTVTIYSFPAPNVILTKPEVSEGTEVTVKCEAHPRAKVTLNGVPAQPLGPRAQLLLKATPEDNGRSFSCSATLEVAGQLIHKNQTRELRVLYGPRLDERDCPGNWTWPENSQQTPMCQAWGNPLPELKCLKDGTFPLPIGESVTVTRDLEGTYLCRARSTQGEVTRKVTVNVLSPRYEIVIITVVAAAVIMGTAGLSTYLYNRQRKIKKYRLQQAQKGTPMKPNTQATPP
T1 sequence (P05107 whole entry): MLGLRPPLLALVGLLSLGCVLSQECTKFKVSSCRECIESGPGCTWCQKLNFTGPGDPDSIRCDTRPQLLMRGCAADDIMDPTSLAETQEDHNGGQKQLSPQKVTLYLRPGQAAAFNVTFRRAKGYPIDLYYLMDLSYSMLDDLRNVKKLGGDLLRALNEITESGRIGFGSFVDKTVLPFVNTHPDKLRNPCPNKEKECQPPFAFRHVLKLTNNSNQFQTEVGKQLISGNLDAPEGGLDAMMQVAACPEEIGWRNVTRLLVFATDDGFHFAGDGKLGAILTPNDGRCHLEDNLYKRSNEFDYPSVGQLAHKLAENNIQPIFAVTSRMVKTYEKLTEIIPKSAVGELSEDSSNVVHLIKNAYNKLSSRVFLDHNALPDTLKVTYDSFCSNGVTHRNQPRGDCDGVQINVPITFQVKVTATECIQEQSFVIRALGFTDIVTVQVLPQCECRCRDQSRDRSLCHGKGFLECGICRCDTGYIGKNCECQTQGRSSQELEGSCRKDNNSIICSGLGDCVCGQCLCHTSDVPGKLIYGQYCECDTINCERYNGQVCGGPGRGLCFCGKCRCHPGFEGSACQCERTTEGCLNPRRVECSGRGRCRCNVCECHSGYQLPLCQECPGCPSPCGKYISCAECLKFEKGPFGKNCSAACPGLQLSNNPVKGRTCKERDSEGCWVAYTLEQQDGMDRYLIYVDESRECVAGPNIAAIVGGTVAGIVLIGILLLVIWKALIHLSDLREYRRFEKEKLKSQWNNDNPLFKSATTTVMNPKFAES

[2] = Pharmacokinetic parameter was evaluated after oral administration of 5 mg/kg; range (4-8); assay type: ADME, organism-based; set-up: dose 5 mg/kg, route oral; conditions: in vivo
[3] = Pharmacokinetic parameter was evaluated which is represented as AUC when administered orally a dose of 5 mg/kg; range (4.2-8.8); assay type: ADME, organism-based; set-up: dose 5 mg/kg, route oral; conditions: in vivo, po
[4] = solubility was determined; assay type: physicochemical
Procedure, shortened: (§1)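 Excess solid removed by filtration. The saturated solution was diluted and drug concentration measured by UV spectrophotometry.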

[5] = Half life when administered 5 mg/kg orally; range (4.1-5.5); assay type: ADME, organism-based; set-up: dose 5 mg/kg; conditions: in vivo, po
[6] = Mean Cmax in rats after 5 mg/kg oral dose, range (0.4-0.8); assay type: ADME, organism-based; set-up: dose 5 mg/kg, route oral; conditions: rat, in vivo
[7] = target: T1, Intercellular adhesion molecule (ICAM-1), Integrin alpha-L/beta-2; assay: Inhibition of JY-8 cell adhesion via leukocyte function associated antigen 1 (LFA-1) to ICAM-1; assay type: cell-based
[8] = Pharmacokinetic parameter was evaluated which is represented as AUC when administered 5 mg/Kg orally; range (0.19-0.35); assay type: ADME; conditions: in vivo, po
[9] = Pharmacokinetic parameter was evaluated which is represented as Vbeta; range (0.9-6); assay type: ADME
[10] = Pharmacokinetic parameter was evaluated which is represented as AUC when administered 5 mg/kg intravenously; range (2.1-2.3); assay type: ADME, organism-based; set-up: dose 5 mg/kg, route intravenous; conditions: in vivo, iv
[11] = Mean Cmax in rats after 5 mg/kg oral dose, range (0.17-0.20); assay type: ADME, organism-based; set-up: dose 5 mg/kg, route oral; conditions: rat, in vivo
[12] = Half life when administered 5 mg/kg orally; range (0.99-1.14); assay type: ADME, organism-based; set-up: dose 5 mg/kg; conditions: in vivo, po
[13] = Pharmacokinetic parameter was evaluated after oral administration of 5 mg/kg; range (0.2-1); assay type: ADME, organism-based; set-up: dose 5 mg/kg, route oral; conditions: in vivo
[14] = target: T1, Intercellular adhesion molecule (ICAM-1), Integrin alpha-L/beta-2; assay: Inhibition of JY-8 cell adhesion via leukocyte function associated antigen 1 (LFA-1) to ICAM-1, range (30-60); assay type: cell-based
[15] = Bioavailability was evaluated after oral administration of 5 mg/kg; range (8.7-15.8); assay type: ADME, organism-based; conditions: eutheria, in vivo
[16] = Half life when administered intravenously; range (0.3-1.79); assay type: ADME, organism-based; conditions: in vivo, iv
[17] = target: T1, Intercellular adhesion molecule (ICAM-1), Integrin alpha-L/beta-2; assay: Inhibition of JY-8 cell adhesion via leukocyte function associated antigen 1 (LFA-1) to ICAM-1, range (120-140); assay type: cell-based
[18] = target: T1, Intercellular adhesion molecule (ICAM-1), Integrin alpha-L/beta-2; assay: Inhibition of JY-8 cell adhesion via leukocyte function associated antigen 1 (LFA-1) to ICAM-1, range (90-100); assay type: cell-based
[19] = target: T1, Intercellular adhesion molecule (ICAM-1), Integrin alpha-L/beta-2; assay: Inhibition of JY-8 cell adhesion via leukocyte function associated antigen 1 (LFA-1) to ICAM-1, range (320-350); assay type: cell-based
[20] = target: T1, Intercellular adhesion molecule (ICAM-1), Integrin alpha-L/beta-2; assay: Inhibition of JY-8 cell adhesion via leukocyte function associated antigen 1 (LFA-1) to ICAM-1, range (100-110); assay type: cell-based
[21] = Dissociation constant was determined; assay type: physicochemical
[22] = target: Integrin alpha-L (Homo sapiens); assay: Binding affinity to leukocyte function associated antigen 1 (LFA-1) I domain by NMR
[23] = target: T1, Intercellular adhesion molecule (ICAM-1), Integrin alpha-L/beta-2; assay: Inhibition of JY-8 cell adhesion via leukocyte function associated antigen 1 (LFA-1) to ICAM-1, range (370-470); assay type: cell-based
[24] = target: T1, Intercellular adhesion molecule (ICAM-1), Integrin alpha-L/beta-2; assay: Inhibition of JY-8 cell adhesion via leukocyte function associated antigen 1 (LFA-1) to ICAM-1, range (110-140)
Rattus norvegicus = species on record: Rattus norvegicus; assay: Pharmacokinetic parameter was evaluated in rats which is represented as Vbeta; assay type: ADME, organism-based; conditions: in vivo
[25] = AUC(area under curve) was determined after intravenous administration in rats; assay type: ADME, organism-based; conditions: rat, plasma
[26] = Half life was determined after intravenous administration; assay type: ADME, organism-based; conditions: in vivo
[27] = Bioavailability was evaluated in rats; assay type: ADME, organism-based; conditions: rat, in vivo
[28] = solubility in rats; assay type: ADME
Procedure, shortened: as §1

[29] = target: T1, Intercellular adhesion molecule (ICAM-1), Integrin alpha-L/beta-2; remark: listed apart in the source

Compound: CC(=O)N1CCN(C(=O)/C=C/c2ccc(Sc3ccc4[nH]ccc4c3)c(Cl)c2)CC1
IC50 [1]: 0.02 µM
Tmax [2]: 360 min
AUC [3]: 5800 ng·h/mL
solubility [4]: 0.8 µg/mL (≈ 1.82 µM)
half-life [5]: 282 min
Cmax [6]: 600 ng/mL

Compound: CC(=O)N1CCN(C(=O)/C=C/c2ccc(Sc3cccc4ccn(C)c34)c(Cl)c2)CC1
IC50 [7]: 0.07 µM

Compound: CCOc1c(Sc2ccc(/C=C/C(=O)N3CCN(C(C)=O)CC3)cc2Cl)ccc2c1OCCO2
IC50 [18]: 0.1 µM

Compound: CCOc1c(Sc2ccc(/C=C/C(=O)N3CCN(C(C)=O)CC3)cc2Cl)cc(Cl)c2cccnc12
IC50 [7]: 0.58 µM

Compound: CCn1cc(CN(C)C)c2cccc(Sc3ccc(/C=C/C(=O)N4CCN(C(C)=O)CC4)cc3Cl)c21
IC50 [20]: 0.1 µM

Compound: Nc1ccc(Sc2ccc3ccccc3c2Cl)c(Cl)c1
IC50 [7]: 2.3 µM
Kd [21]: < 20 µM

Compound: Cn1ccc2ccccc21
Kd [22]: 1400 µM

Compound: CC(=O)N1CCN(C(=O)/C=C/c2ccc(Sc3ccc4c(c3)OCC(C(=O)N(C)C)O4)c(Cl)c2)CC1 (stereo unspecified)
IC50 [7]: 0.51 µM

Compound: CC(=O)N1CCN(C(=O)/C=C/c2ccc(Sc3ccc4cc[nH]c4c3)c(Cl)c2)CC1
IC50 [7]: 0.15 µM

Compound: CC(=O)N1CCN(C(=O)/C=C/c2ccc(Sc3ccc4c(c3)OCO4)c(Cl)c2)CC1
IC50 [24]: 0.12 µM

Compound: c1ccc2c(c1)OCCO2
Kd [22]: 10000 µM

Compound: CC(=O)N1CCN(C(=O)/C=C/c2ccc(Sc3ccccc3C(C)C)c([N+](=O)[O-])c2)CC1 [A-286982]
Vbeta (Rattus norvegicus): 2 kg⁻¹
AUC [25]: 1900 ng·h/mL
half-life [26]: 24 min
bioavailability [27]: 0%
solubility [28]: 0.9 µg/mL (≈ 1.98 µM)

Compound: c1ccc2nsnc2c1 [BENZO[1,2,5]THIADIAZOLE]
Kd [22]: 8000 µM

Compound: CC(=O)N1CCN(C(=O)/C=C/c2ccc(Sc3cc4[nH]c(O)nc4cc3Cl)c(Cl)c2)CC1
IC50 [29]: 0.79 µM

More lines, now with the values ahead:

IC50 [7]: 0.02 µM
Compound: CC(=O)N1CCN(C(=O)/C=C/c2ccc(Sc3ccc4c(c3)OCC(CO)O4)c(Cl)c2)CC1 (stereo unspecified)

AUC [8]: 280 ng·h/mL
Vbeta [9]: 3 kg⁻¹
AUC [10]: 2200 ng·h/mL
Cmax [11]: 190 ng/mL
half-life [12]: 66 min
solubility [4]: 4.1 µg/mL (≈ 8.93 µM)
Tmax [13]: 30 min
IC50 [14]: 0.04 µM
bioavailability [15]: 12.4%
half-life [16]: 33 min
Compound: CC(=O)N1CCN(C(=O)/C=C/c2ccc(Sc3ccc4c(c3)OCCO4)c(Cl)c2)CC1

IC50 [7]: 0.02 µM
Compound: CC(=O)N1CCN(C(=O)/C=C/c2ccc(Sc3ccc4c(ccn4C)c3)c(Cl)c2)CC1

IC50 [7]: 1.2 µM
Compound: CC(=O)N1CCN(C(=O)/C=C/c2ccc(Sc3ccc4c(c3)OCC(C(=O)O)O4)c(Cl)c2)CC1 (stereo unspecified)

IC50 [17]: 0.13 µM
Compound: CCn1ccc2cccc(Sc3ccc(/C=C/C(=O)N4CCN(C(C)=O)CC4)cc3Cl)c21

IC50 [19]: 0.33 µM
Compound: CC(=O)N1CCN(C(=O)/C=C/c2ccc(Sc3ccc4c(ccn4CC(=O)O)c3)c(Cl)c2)CC1

IC50 [14]: 0.06 µM
Compound: COCCn1ccc2cc(Sc3ccc(/C=C/C(=O)N4CCN(C(C)=O)CC4)cc3Cl)ccc21

IC50 [23]: 0.42 µM
Compound: CC(=O)N1CCN(C(=O)/C=C/c2ccc(Sc3ccc4[nH]cc(CN(C)C)c4c3)c(Cl)c2)CC1
